This is an account of results in publication PMC9055920 (RSC Advances, 2020).

Each structure is given as a SMILES string. Read-outs that look alike come from different tables or passages of the source.

In test [1] the target is T1, α-glucosidase (Saccharomyces cerevisiae, UniProt P53341). The test can be described thus: Kinetic analysis of inhibitory type. Type of test: biochemical. Particulars: Lineweaver–Burk plots.
Test [2] has as its system α-glucosidase. The note with it: cited from earlier work.
Test [3] deals with Saccharomyces cerevisiae α-glucosidase (Saccharomyces cerevisiae, UniProt P53341). The test can be described thus: α-Glucosidase enzyme activity. The note with it: at the concentration of 125 μmol L^−1. It counts as biochemical.
Saccharomyces cerevisiae α-glucosidase, sequence (P53341 whole entry): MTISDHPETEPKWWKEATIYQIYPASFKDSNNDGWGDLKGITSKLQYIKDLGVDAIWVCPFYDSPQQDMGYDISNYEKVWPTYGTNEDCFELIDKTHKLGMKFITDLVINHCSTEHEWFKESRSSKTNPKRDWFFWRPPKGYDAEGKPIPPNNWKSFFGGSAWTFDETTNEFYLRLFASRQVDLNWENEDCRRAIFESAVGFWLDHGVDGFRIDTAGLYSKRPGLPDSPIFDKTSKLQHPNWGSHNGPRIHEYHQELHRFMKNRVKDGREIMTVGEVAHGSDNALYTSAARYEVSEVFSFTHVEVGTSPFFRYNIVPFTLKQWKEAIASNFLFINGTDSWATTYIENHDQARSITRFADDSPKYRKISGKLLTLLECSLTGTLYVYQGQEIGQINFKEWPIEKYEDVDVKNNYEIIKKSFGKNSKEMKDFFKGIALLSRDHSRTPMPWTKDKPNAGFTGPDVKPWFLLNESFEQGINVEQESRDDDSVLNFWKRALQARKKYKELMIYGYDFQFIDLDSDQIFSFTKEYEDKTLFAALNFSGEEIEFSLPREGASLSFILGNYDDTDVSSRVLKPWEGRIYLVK
Test [4] concerns the target T1, α-glucosidase. The test is described as follows: Fluorescence quenching and thermodynamic analysis. Type of test: binding. Particulars: for ΔH° enthalpy change / ΔS° entropy change: van't Hoff plot over 298, 304, 310 K.
The target of test [5] is T1, α-glucosidase. The test is described as follows: Reversibility, plots of v vs. [α-glucosidase]. The note with it: myricetin 0–6.25 × 10^−5 mol L^−1, c(pNPG) = 3.13 × 10^−4 mol L^−1. Type of test: biochemical.
Test [6] deals with T1, α-glucosidase. The test is described as follows: CD spectroscopy of secondary structure. A digest of the protocol:
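Far-UV CD spectra (190–250 nm) were recorded for S. cerevisiae α-glucosidase held at 2 μmol L−1, with test flavonol added at flavonol:enzyme molar ratios of 0:1, 40:1 and 80:1. Each spectrum was averaged over three scans under constant nitrogen flush, and the buffer signal was subtracted. Experiments were done in triplicate.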

The mark [7] stands for this setting: clinically used antidiabetic drugs.
The mark [8] stands for this setting: natural α-glucosidase inhibitors.
Setting [9] is: molar ratio of myricetin to α-glucosidase 40 : 1.
[10] abbreviates: molar ratio of myricetin to α-glucosidase 80 : 1.

T1 sequence (P53341 whole entry): as above

In the case of `C[C@H]1O[C@H](O[C@H]2[C@H](O)[C@@H](O)[C@@H](O[C@H]3[C@H](O)[C@@H](O)C(O)O[C@@H]3CO)O[C@@H]2CO)[C@H](O)[C@@H](O)[C@@H]1N[C@H]1C=C(CO)[C@@H](O)[C@H](O)[C@H]1O` (stereo partly drawn) [acarbose, reference compound], the Inhibitory type entry at α-glucosidase [1] is “Competitive”. Moreover, the “type of α-glucosidase inhibition (reported)” value with α-glucosidase [2] (setting [7]) is reported as “competitive inhibitors”.
Turning to `O=c1c(O)c(-c2ccccc2)oc2cc(O)cc(O)c12` [galangin], the “type of α-glucosidase inhibition (reported)” value in the test with α-glucosidase [2] (setting [8]) is recorded as “mixed-type”.
Take `O=c1c(-c2ccc(O)cc2)coc2cc(O)cc(O)c12` [genistein]: in the test on α-glucosidase [2] (setting [8]), the “type of α-glucosidase inhibition (reported)” value was “mixed-type”.
As for `O=c1c(O)c(-c2ccc(O)cc2)oc2cc(O)cc(O)c12` [kaempferol], in test [3], the “inhibition of the activity of α-glucosidase” value is “approximately 60%”. Further, on α-glucosidase [4] (298 K), the “Ksv, Stern–Volmer quenching constant” value is given as 9.91 ± 0.08 ×10^4 L mol^−1; the “n, number of binding sites per protein molecule” value (“n, number … per protein molecule” below) was found to be 0.87 ± 0.01; the “ΔG° free energy change” value was -6.938 ± 0.0072 kcal/mol. Besides, on α-glucosidase [4] (304 K), the “Ksv, Stern–Volmer quenching constant” value was 8.81 ± 0.05 ×10^4 L mol^−1; the “n, number … per protein molecule” value is 0.93 ± 0.01; the “ΔG° free energy change” value was -7.032 ± 0.0024 kcal/mol. Besides, at α-glucosidase [4] (310 K), the “Ksv, Stern–Volmer quenching constant” value is 8.04 ± 0.02 ×10^4 L mol^−1; the “n, number … per protein molecule” value was 0.98 ± 0.01; the “ΔG° free energy change” value is -7.122 ± 0.0048 kcal/mol. For the same compound, on α-glucosidase [4], the “ΔH° enthalpy change” value is -2.32 ± 0.237 kcal/mol and the “ΔS° entropy change” value is reported as 64.84 ± 3.25 J mol^−1K^−1. Besides, the Inhibitory type result at α-glucosidase [1] is given as “Mixed-type”.
For the compound `O=c1cc(-c2ccc(O)c(O)c2)oc2cc(O)cc(O)c12` [luteolin], the “type of α-glucosidase inhibition (reported)” value in the test on α-glucosidase [2] (setting [8]) was “mixed-type”.
For `OCCN1C[C@H](O)[C@@H](O)[C@H](O)[C@H]1CO` [miglitol], the “type of α-glucosidase inhibition (reported)” value with α-glucosidase [2] (setting [7]) is “competitive inhibitors”.
With `O=c1c(O)c(-c2ccc(O)cc2O)oc2cc(O)cc(O)c12` [morin], the “type of α-glucosidase inhibition (reported)” value with α-glucosidase [2] (setting [8]) is given as “mixed-type”.
In the case of `O=c1c(O)c(-c2cc(O)c(O)c(O)c2)oc2cc(O)cc(O)c12` [myricetin], on α-glucosidase [4] (298 K), the “Ksv, Stern–Volmer quenching constant” value is recorded as 14.26 ± 0.03 ×10^4 L mol^−1; the “n, number … per protein molecule” value is listed as 0.99 ± 0.01; the “ΔG° free energy change” value was -7.012 ± 0.012 kcal/mol. At α-glucosidase [4] (304 K), the “Ksv, Stern–Volmer quenching constant” value is 13.81 ± 0.04 ×10^4 L mol^−1; the “n, number … per protein molecule” value worked out at 1.04 ± 0.01; the “ΔG° free energy change” value was -7.075 ± 0.0096 kcal/mol. Further, on α-glucosidase [4] (310 K), the “Ksv, Stern–Volmer quenching constant” value is 13.05 ± 0.03 ×10^4 L mol^−1; the “n, number … per protein molecule” value is 1.06 ± 0.01; the “ΔG° free energy change” value is -7.139 ± 0.0096 kcal/mol. Besides, at α-glucosidase [4], the “ΔH° enthalpy change” value is -3.862 ± 0.136 kcal/mol and the “ΔS° entropy change” value came out at 44.22 ± 1.17 J mol^−1K^−1. The reversibility of inhibition entry on α-glucosidase [5] is reported as “reversible inhibitor”. In addition, the Inhibitory type entry at α-glucosidase [1] is “Mixed-type”. Further, at α-glucosidase [6] (setting [9]), the “random coil percentage of α-glucosidase” value came out at 28.0%, the “α-helix content of α-glucosidase” value turned out to be 17.6%, the “β-sheet proportion of α-glucosidase” value is given as 45.7% and the “β-turn content of α-glucosidase” value is 8.7%. On α-glucosidase [6] (setting [10]), the “random coil percentage of α-glucosidase” value was found to be 28.2%, the “α-helix content of α-glucosidase” value was 15.5%, the “β-sheet proportion of α-glucosidase” value amounted to 49.9% and the “β-turn content of α-glucosidase” value is on record as 6.4%.
In the case of `O=c1c(O)c(-c2ccc(O)c(O)c2)oc2cc(O)cc(O)c12` [quercetin], the “inhibition of the activity of α-glucosidase” value in test [3] is “approximately 75%”. Besides, at α-glucosidase [4] (298 K), the “Ksv, Stern–Volmer quenching constant” value is 11.42 ± 0.06 ×10^4 L mol^−1; the “n, number … per protein molecule” value came to 0.97 ± 0.01; the “ΔG° free energy change” value was -6.948 ± 0.0072 kcal/mol. Further, at α-glucosidase [4] (304 K), the “Ksv, Stern–Volmer quenching constant” value is recorded as 11.20 ± 0.06 ×10^4 L mol^−1; the “n, number … per protein molecule” value was 0.99 ± 0.01; the “ΔG° free energy change” value was -7.027 ± 0.0072 kcal/mol. Also, at α-glucosidase [4] (310 K), the “n, number … per protein molecule” value is reported as 1.01 ± 0.01 and the “ΔG° free energy change” value is -7.108 ± 0.0096 kcal/mol. At α-glucosidase [4], the “ΔH° enthalpy change” value is -2.923 ± 0.234 kcal/mol and the “ΔS° entropy change” value is listed as 56.51 ± 3.27 J mol^−1K^−1. In addition, the Inhibitory type entry at α-glucosidase [1] was “Mixed-type”.
`OCC(CO)N[C@H]1C[C@](O)(CO)[C@@H](O)[C@H](O)[C@H]1O` [voglibose]: the “type of α-glucosidase inhibition (reported)” value with α-glucosidase [2] (setting [7]) was “competitive inhibitors”.
